This is an account of results in the RNAGym collection of RNA variant scans (doi:10.1126/science.aae0568).

B1: tRNA (parent)
chain: GUUCCGUUGGCGUAAUGGUAACGCGUCUCCCUCCUAAGGAGAAGACUGCGGGUUCGAGUCCCGUACGGAACG

Variants at the floor of the assay were thinned out.

The series covers variants of B1. Kind of series: yeast fitness relative to wild type (ratio to wild type); higher = fitter; tRNA-Arg(CCU), competitive growth, 37 C, YPD. A digest of the protocol:
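For this measurement, the tRNA-Arg(CCU) gene was varied by chemical synthesis at a 3% per-site mutation rate across 69 sites, and each variant was placed at the native genomic locus in Saccharomyces cerevisiae. The pooled strains went through a 24-hour competition in YPD at 37°C in six parallel replicates, with amplicons from start and end populations read by 100-nucleotide paired-end sequencing. Darwinian fitness relative to wild type followed from the change in each genotype's frequency. Genotypes needed ≥ 100 starting reads, and estimates < 0.5 were set to 0.5.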
In the case of G10A U19A G44C, the yeast fitness worked out at 0.54.
As for G10A A15U A36G U47G A65U, the yeast fitness was no more than 0.5.
For G10A U19C G48A C49G A69U the value was 0.594; for G10A G63C A65G, no more than 0.5.
The value for G10A U13G C22G C46G was no more than 0.5.
The value for G9C A14U G48C U64G was no more than 0.5; that for G9A U13C U19C C34U was 0.549; that for G10A A42G was 0.656.
On to G10A G39A, for which the yeast fitness stood at 0.784.
As for G9C A15G C27A C31G G50A, the yeast fitness is 0.642.
As for G9C C24A A45G C46G, the yeast fitness amounted to 0.597.
The value for G9A C31G was 0.819.
In the case of G9U C24G C55U, the yeast fitness turned out to be 0.668.
For the variant G9A C34U G67A, the yeast fitness was no more than 0.5.
Turning to G9A U16C A20C C61U, the yeast fitness was no more than 0.5.
As to G9C U53C, the yeast fitness was determined as 0.59.
Regarding G10A C27U G56A C60U, the yeast fitness was 0.556.
With G9A C46A, the yeast fitness was 0.91.
For G9A C34G G38C the value was no more than 0.5; for G9C C29U A70C, no more than 0.5; for G9A G50A G67A, 0.652.
For the variant G10C A14C C27A C29G A57C, the yeast fitness was no more than 0.5.
G10A C11G A69C A70G: the yeast fitness is no more than 0.5.
Turning to G10A C22G C62U, the yeast fitness was no more than 0.5.
With G10A C34G A69U, the yeast fitness is no more than 0.5.
Regarding G10A G23A C34G, the yeast fitness is no more than 0.5.
As to G9C C61A, the yeast fitness was 0.531.
The value for G10A G12A G68C was no more than 0.5.
As to G9C A21G U64A, the yeast fitness was no more than 0.5.
For G10A C22A C46A, the yeast fitness was no more than 0.5.
Take G10A A21U C33A G68C: the yeast fitness came out at 0.607.
In the case of G9A G52A, the yeast fitness turned out to be 0.687.
For G9C A20G U35C A36G, the yeast fitness is no more than 0.5.
The value for G9A C31A G41C C55U was no more than 0.5; that for G9A G51C G52C was no more than 0.5.
Consider G9C C24G C27U U47G U53A, for which the yeast fitness is no more than 0.5.
For G9C U19C G48A U64C the value was 0.609; for G10A C30A C31G, no more than 0.5; for G9A G12U A14U U53A U54C, no more than 0.5.
With G10A U32A G48A, the yeast fitness was no more than 0.5.
Regarding G9A G10A U28A G39A G48A C61G C66G, the yeast fitness was no more than 0.5.
The value for G9A G10A C55A A65U G67C was 0.506; that for G9C C24U U26G C62G A70U was no more than 0.5; that for G9A G56A A70C was 1.03.
With G9C A40U A70U, the yeast fitness is no more than 0.5.
For G10A C33U G44C A45G G58A, the yeast fitness was no more than 0.5.
In the case of G9A G10A C31G G52A A65C, the yeast fitness is no more than 0.5.
With G9A G44U, the yeast fitness stood at 0.766.
On to G9A G12C G17A C22G C30U C34G C49U U59G, for which the yeast fitness is no more than 0.5.
Consider G10C A15U C29G C46U G51C C66U, for which the yeast fitness is no more than 0.5.
For the variant G9C U16G C31A C60A, the yeast fitness was no more than 0.5.
G10A U16A G23A C30G G51C: the yeast fitness is no more than 0.5.
As to G9C A21G A57C, the yeast fitness was no more than 0.5.
With G9C U16C C30A G41C A45C C46G, the yeast fitness is no more than 0.5.
With G10A U16A U28A A70U, the yeast fitness is no more than 0.5.
For G10A G17C C30G C33G C61A A65U, the yeast fitness was no more than 0.5.
As to G10A C34G U64A, the yeast fitness is no more than 0.5.
For the variant G10A C27G U28G C34U C46G G67A, the yeast fitness is no more than 0.5.
Turning to G9C A36U A40U G44A G63A, the yeast fitness is no more than 0.5.
As to G10A G48A A69C, the yeast fitness amounted to 0.628.
For the variant G10A A20G U35G A37G, the yeast fitness was no more than 0.5.
Consider G9A G23A G25C U28C A57U A70U, for which the yeast fitness was no more than 0.5.
G10A G23C G52A: the yeast fitness came out at 0.565.
With G9C C33U, the yeast fitness was 0.536.
For the variant G10A A15U A36U, the yeast fitness is no more than 0.5.
Regarding G9A G51C, the yeast fitness was 0.539.
For the variant G10A U26G A65U, the yeast fitness is no more than 0.5.
In the case of G9A C33U U47C, the yeast fitness is no more than 0.5.
For G10C A14C the value was 0.61; for G10A U35A G56A, 0.617; for G9A G12C A14C, 0.535.
Turning to G9C U53A C66U, the yeast fitness is no more than 0.5.
The value for G9C G10C A36U G44A C46G was 0.563.
For the variant G9A G39A A45G G50A G63U A69U, the yeast fitness is no more than 0.5.
Consider G9C A45C A65C, for which the yeast fitness is no more than 0.5.
For G9A C30U A57G, the yeast fitness is no more than 0.5.
For the variant G9C C27G C46G A65G, the yeast fitness was no more than 0.5.
Take G9C A14U G51A U64G: the yeast fitness turned out to be 0.608.
Take G9A G51A C60U G67A: the yeast fitness is 0.588.
For the variant G9C U54G, the yeast fitness worked out at 0.605.
With G9C A14G G44A U53C A70U, the yeast fitness is no more than 0.5.
For G9C C30G A37U U47A the value was no more than 0.5.
With G9C U59A, the yeast fitness was 0.737.
The value for G10A A20U C31G C62U was no more than 0.5.
With G10C A14G C27U G38A C46G, the yeast fitness is no more than 0.5.
For G10A A20C G38A G41A U47A, the yeast fitness is no more than 0.5.
Take G10A U19A A42G U64A: the yeast fitness came out at 0.612.
The value for G9A C55G G56C was no more than 0.5.
Consider G9U C11A C24G C30G, for which the yeast fitness is no more than 0.5.
For the variant G10A U28C C60G, the yeast fitness is no more than 0.5.
For G9C U32G C33G G50A U53G the value was no more than 0.5; for G10A C30U C34U A42U A57G, no more than 0.5; for G9C A20C, 0.626.
For G10A G48A the value was 0.636; for G9C C27U U47G G50A, no more than 0.5; for G9C U28G A65C, 0.582.
Regarding G10A A45G C55A, the yeast fitness is no more than 0.5.
G10A U26A C62U: the yeast fitness is 0.529.
In the case of G10A C24A C30A C31G A43U, the yeast fitness is no more than 0.5.
Take G10A A14U C30U C34A: the yeast fitness is no more than 0.5.
The value for G9U A70C was 1.13.
In the case of G10A A36C C62G, the yeast fitness was no more than 0.5.
Regarding G9C C27U C34G C60A, the yeast fitness was no more than 0.5.
For the variant G9A G17C A43U, the yeast fitness is no more than 0.5.
G9C C11A U47G A69C: the yeast fitness stood at 0.601.
Consider G9C A15G U16C C29A U47C, for which the yeast fitness turned out to be 0.69.
As to G9C A15G G58C, the yeast fitness was determined as 0.564.
Take G9C C22A C34A A70G: the yeast fitness was no more than 0.5.
Consider G10A A36C A70G, for which the yeast fitness is no more than 0.5.
As for G10A A14U, the yeast fitness is no more than 0.5.
The value for G10A C60U was 0.544; that for G10A C60G was 0.531.
For G10A C11A C29A A69U the value was 0.538.
Regarding G10C A14U U19C C60A G68C, the yeast fitness is no more than 0.5.
As for G9C C11A A40C A70U, the yeast fitness is 0.704.
In the case of G9C G38A, the yeast fitness worked out at 0.624.
Take G9C U16G C29G A40G: the yeast fitness is no more than 0.5.
As for G9A G39C A42C C49A, the yeast fitness was no more than 0.5.
With G10C A14U G38C, the yeast fitness came out at 0.736.
On to G9A U16A C30G A57C, for which the yeast fitness was no more than 0.5.
For G10A U19A G44C G67C the value was 0.52; for G9C C22U U26C G58C G68U, no more than 0.5; for G9U C31U A36C U53C, no more than 0.5.
Take G9C U13A U59A: the yeast fitness is 0.718.
The value for G10A C27U A40C U47A G48C was 0.585; that for G10A A45G was 0.839; that for G9U C11G U32G G56A was no more than 0.5.
As to G10A A14U C31A C46A A65U, the yeast fitness was no more than 0.5.
Consider G10A A21C A40G U59C, for which the yeast fitness was no more than 0.5.
The value for G9C A15G C24A C49U was no more than 0.5; that for G10A A36U A37G was no more than 0.5.
Regarding G9A G38C G41C A45G, the yeast fitness is no more than 0.5.
For G9C C27U G58C, the yeast fitness worked out at 0.639.
With G10A C31U G38C G63A A65G G68C A69G, the yeast fitness was no more than 0.5.
Consider G10A C11A G67C, for which the yeast fitness is no more than 0.5.
Regarding G10A U16A U35G, the yeast fitness was no more than 0.5.
Turning to G10A U54G C61U, the yeast fitness is 0.55.
The value for G10A C34U G39C was no more than 0.5; that for G9A C30U G44A was 0.615.
G9C U28A A40C U59C: the yeast fitness is no more than 0.5.
G9C C24U G48C G51A: the yeast fitness is no more than 0.5.
The value for G9C C46G was 0.735.
Take G10A G18A: the yeast fitness is no more than 0.5.
For the variant G9C G12C C24U C34U C49G, the yeast fitness amounted to 0.658.
With G10A A21U C31G, the yeast fitness is no more than 0.5.
For G9A C34G U47C the value was no more than 0.5.
For G10A G18C C33G C66G, the yeast fitness was no more than 0.5.
The value for G10A C27U C33U A43U U54C G68C was no more than 0.5; that for G9C A14G U16G G23A C33A G44A was no more than 0.5.
Consider G9C G10C C29G C46A C66U, for which the yeast fitness was no more than 0.5.
Turning to G10A G17C C31U C55U C60A, the yeast fitness is no more than 0.5.
The value for G9C G10C C66U was no more than 0.5; that for G9C A14C A15U G23A C34A G52C G63C was 0.585.
On to G10A A14G U26C A36U G52A, for which the yeast fitness was no more than 0.5.
As for G10A C31A C61U, the yeast fitness was no more than 0.5.
With G10A U16A G39C, the yeast fitness is no more than 0.5.
The value for G10A U16A C31A G51A was 0.584; that for G10A A21C C24A G63A A65C was no more than 0.5; that for G9C C55G C66A was no more than 0.5.
Take G9C G10C A36U: the yeast fitness is no more than 0.5.
On to G10A U16C C29U, for which the yeast fitness was found to be 0.599.
In the case of G10A G68C, the yeast fitness came to 0.768.
For the variant G9C C27U U47C C55U C62G A69U, the yeast fitness is no more than 0.5.
The value for G9C A65C was 0.67; that for G10A C49A G67A was no more than 0.5; that for G9C U47G C49A A69U was no more than 0.5.
For G10A C34U G44A the value was no more than 0.5.
